{"data": "Published values pooled from the literature", "target": "Mitogen-activated protein kinase kinase kinase kinase 2 (MAP4K2, Homo sapiens, UniProt Q12851)", "Sequence (Q12851 1-820, as in one of the studies)": "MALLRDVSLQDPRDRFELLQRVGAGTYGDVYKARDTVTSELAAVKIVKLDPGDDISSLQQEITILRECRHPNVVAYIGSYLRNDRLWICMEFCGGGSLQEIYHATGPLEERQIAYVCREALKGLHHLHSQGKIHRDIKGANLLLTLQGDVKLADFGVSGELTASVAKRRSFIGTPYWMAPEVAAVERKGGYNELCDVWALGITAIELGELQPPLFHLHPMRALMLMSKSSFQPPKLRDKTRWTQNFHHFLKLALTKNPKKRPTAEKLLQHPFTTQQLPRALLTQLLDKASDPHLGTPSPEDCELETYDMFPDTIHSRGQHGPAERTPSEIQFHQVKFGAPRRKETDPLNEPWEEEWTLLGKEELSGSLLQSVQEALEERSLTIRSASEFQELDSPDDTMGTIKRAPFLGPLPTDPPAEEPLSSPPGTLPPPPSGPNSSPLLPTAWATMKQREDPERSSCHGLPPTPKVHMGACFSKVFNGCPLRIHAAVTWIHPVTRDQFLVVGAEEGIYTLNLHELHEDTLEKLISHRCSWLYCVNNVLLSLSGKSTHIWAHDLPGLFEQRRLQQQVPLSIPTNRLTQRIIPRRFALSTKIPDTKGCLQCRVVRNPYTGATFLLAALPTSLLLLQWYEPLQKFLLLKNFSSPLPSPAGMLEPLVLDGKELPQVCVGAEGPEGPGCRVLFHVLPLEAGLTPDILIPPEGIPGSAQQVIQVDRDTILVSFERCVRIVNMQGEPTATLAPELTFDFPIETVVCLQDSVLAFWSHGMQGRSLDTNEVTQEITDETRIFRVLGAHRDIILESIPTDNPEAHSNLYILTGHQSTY"}
{"SMILES": "Cc1nn(C)cc1-c1nc2c(N3CCN(Cc4ccc(Cl)cc4)CC3)c(Cl)cnc2[nH]1", "observed": "binding", "technique": "competition with immobilised ligand", "tested at": "1 µM", "endpoint": "remaining binding", "result": "85%"}
{"SMILES": "CC(C)(C)c1cc(C=C(C#N)C#N)cc(Br)c1O", "observed": "enzyme activity", "action": "inhibitor", "tested at": "0.5 µM", "endpoint": "remaining activity", "result": "113%"}
{"SMILES": "COc1ncccc1-c1cnn2ccc(N3CCN(C(=O)OC(C)C)CC3)nc12", "observed": "binding", "technique": "competition with immobilised ligand", "tested at": "1 µM", "endpoint": "remaining binding", "result": "65%"}
{"SMILES": "O=c1[nH]c2ccccc2n1C1CCN(Cc2ccc(-c3[nH]c4cc5ncnc5cc4nc3-c3ccccc3)cc2)CC1", "observed": "cell-free assay", "tested at": "0.5 µM", "endpoint": "remaining signal", "result": "105%"}
{"SMILES": "Nc1ncc(-c2nc(N3CCOCC3)nc(N3CCOCC3)n2)c(C(F)F)n1", "observed": "binding", "technique": "competition with immobilised ligand", "tested at": "10 µM", "endpoint": "remaining binding", "result": "78%"}
{"SMILES": "Cn1cncc1[C@@](O)(COc1ccc(C#N)cc1-c1ccc(OC(F)(F)F)cc1)c1ccc(C#N)cc1", "observed": "cell-free assay", "technique": "competition with immobilised ligand", "tested at": "1 µM", "endpoint": "remaining binding", "result": "100%"}
{"SMILES": "Cn1cc(-c2cc(F)cc(N3CCn4c(cc5c4CCCC5)C3=O)c2CO)cc(Nc2ccc(N3CCN(C4COC4)CC3)cn2)c1=O", "observed": "enzyme activity", "action": "inhibitor", "tested at": "0.1 µM", "endpoint": "inhibition", "result": "2%"}
{"SMILES": "COc1cc(Nc2ncc(F)c(Nc3ccc4c(n3)NC(=O)C(C)(C)O4)n2)cc(OC)c1OC", "observed": "binding", "technique": "competition with immobilised ligand", "tested at": "10 µM", "endpoint": "inhibition", "result": "85%"}
{"SMILES": "N#CC1(c2ccccn2)CCN(Cc2cc(C(=O)O)c(=O)n3ccccc23)CC1", "observed": "cell-free assay", "technique": "competition with immobilised ligand", "tested at": "1 µM", "endpoint": "remaining binding", "result": "81%"}
